The values below come from ChEMBL document CHEMBL1154384, “New classes of potent and bioavailable human renin inhibitors” (Bioorg Med Chem Lett, 2009).

Data set [1] deals with T1, Renin (Homo sapiens, UniProt P00797).
T1 sequence (P00797 whole entry): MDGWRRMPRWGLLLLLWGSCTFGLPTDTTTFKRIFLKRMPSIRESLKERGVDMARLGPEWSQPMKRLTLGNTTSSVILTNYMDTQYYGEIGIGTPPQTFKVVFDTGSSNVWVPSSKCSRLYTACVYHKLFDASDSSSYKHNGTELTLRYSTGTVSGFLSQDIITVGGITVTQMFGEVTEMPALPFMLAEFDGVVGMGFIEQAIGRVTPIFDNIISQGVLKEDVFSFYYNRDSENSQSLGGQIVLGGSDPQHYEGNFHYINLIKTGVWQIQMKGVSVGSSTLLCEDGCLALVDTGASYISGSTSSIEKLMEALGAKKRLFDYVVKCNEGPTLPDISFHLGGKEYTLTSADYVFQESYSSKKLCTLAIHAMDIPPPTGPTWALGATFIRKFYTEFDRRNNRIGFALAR
The experiment in a line: Inhibition of human rennin in human plasma assessed as accumulation of angiotensin 1 using human tetradecapeptide by immunoassay. The class given is cell-free.

Data set [2] has as its target T1, Renin. The experiment in a line: Inhibition of human rennin in buffer assessed as accumulation of angiotensin 1 using human tetradecapeptide by immunoassay.
Data set [3] in a line: Dissociation constant, pKa of the compound. The class given is physicochemical. In a few lines:
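pKa of the template's secondary amine, measured experimentally. Compounds poorly soluble in water in their neutral form were measured in solvent mixtures, so their values could only be estimated.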

The nature of data set [4]: Oral bioavailability in Wistar rat at 10 mg/kg. The class given is ADME, organism-based. The following applies: in vivo.
In the next data set the target is Cytochrome P450 3A4 (Homo sapiens, UniProt P08684). In words: Inhibition of CYP3A4. The class given is ADME.

For orientation: IC50 means the midpoint of a concentration-inhibition curve. Broadly, the pKa is the pH at which an ionisable group is half protonated. As a reminder, the bioavailability is dose-corrected exposure relative to a reference, in per cent. Lower therefore signals poor availability.

Cytochrome P450 3A4, sequence (P08684 whole entry): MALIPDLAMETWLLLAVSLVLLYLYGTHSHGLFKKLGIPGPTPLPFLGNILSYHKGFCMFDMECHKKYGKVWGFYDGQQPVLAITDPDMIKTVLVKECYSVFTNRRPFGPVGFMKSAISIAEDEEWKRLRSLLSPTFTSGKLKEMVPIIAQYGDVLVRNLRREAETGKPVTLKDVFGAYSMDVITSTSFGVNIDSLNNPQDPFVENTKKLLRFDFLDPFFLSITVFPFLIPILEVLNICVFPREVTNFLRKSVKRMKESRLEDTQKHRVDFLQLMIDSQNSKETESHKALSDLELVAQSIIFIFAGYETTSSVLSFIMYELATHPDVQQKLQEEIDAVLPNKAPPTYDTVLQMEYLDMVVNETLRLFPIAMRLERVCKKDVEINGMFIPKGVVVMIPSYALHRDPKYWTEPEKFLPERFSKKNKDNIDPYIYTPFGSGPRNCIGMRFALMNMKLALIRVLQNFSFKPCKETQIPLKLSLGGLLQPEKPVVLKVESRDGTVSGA

Turning to `O=C(C1=C(c2ccc(CCCOc3c(F)ccc(F)c3Cl)cc2)C[C@H]2CNC[C@H]1N2)N(Cc1cccc(Cl)c1Cl)C1CC1`, the IC50 worked out at 36 nM at Renin [1] and 0.4 nM at Renin [2]. In data set [3], this compound gave a pKa of 8.2.

For `O=C(C1=C(c2ccc(CCCOc3c(F)ccc(F)c3Cl)cc2)C[C@H]2COC[C@H]1N2)N(Cc1cccc(Cl)c1Cl)C1CC1`, the IC50 at Renin [1] is 55 nM; at Renin [2], 0.68 nM. The pKa in data set [3] came out at 6.5.

Turning to `O=C(C1=C(c2ccc(CCCOc3c(F)ccc(F)c3Cl)cc2)C[C@H]2CCC[C@H]1N2)N(Cc1cccc(Cl)c1Cl)C1CC1`, the values for the IC50 at Renin [1] and at Renin [2] were 113 nM and 1.1 nM, respectively.

On to `O=C(C1=C(c2ccc(CCCOc3c(F)ccc(F)c3Cl)cc2)C[C@H]2CS(=O)(=O)C[C@H]1N2)N(Cc1cccc(Cl)c1Cl)C1CC1`, for which the IC50 at Renin [2] was determined as 6.4 nM.

Turning to `COc1cccc(CN(C(=O)C2=C(c3ccc(CCCOc4c(F)ccc(F)c4Cl)cc3)C(C)(C)CNC2)C2CC2)c1C`, the IC50 on Renin [1] is 7400 nM; on Renin [2], 170 nM. The bioavailability in data set [4] worked out at 10%.

For the compound `COc1cccc(CN(C(=O)C2=C(c3ccc(CCCOc4c(F)ccc(F)c4Cl)cc3)C[C@H]3C[S+]([O-])C[C@H]2N3)C2CC2)c1C` (some centres undefined), on Renin [2], the IC50 amounted to 64 nM.

Consider `COc1cccc(CN(C(=O)C2=C(c3ccc(CCCOc4c(F)ccc(F)c4Cl)cc3)C3(CC3)CNC2)C2CC2)c1C`, for which the concentration for half-maximal inhibition (IC50) on Renin [1] is 7400 nM; on Renin [2], 210 nM. Besides, in data set [4], the bioavailability came to 10%.

As to `O=C(C1=C(c2ccc(CCCOc3c(F)ccc(F)c3Cl)cc2)C[C@H]2CC[C@H]1N2)N(Cc1cccc(Cl)c1Cl)C1CC1`, the IC50 on Renin [1] was found to be 47 nM; on Renin [2] it was 0.55 nM; at Cytochrome P450 3A4, 1900 nM.

`O=C(C1=C(c2ccc(CCCOc3c(F)ccc(F)c3Cl)cc2)C2(CC2)CNC1)N(Cc1cccc(Cl)c1Cl)C1CC1`: the IC50 on Renin [1] was determined as 4000 nM; on Renin [2] it was 34 nM. Also, in data set [4], the bioavailability is 10%.

For the compound `CC1(C)CNCC(C(=O)N(Cc2cccc(Cl)c2Cl)C2CC2)=C1c1ccc(CCCOc2c(F)ccc(F)c2Cl)cc1`, the values for the IC50 at Renin [1] and on Renin [2] were 2000 nM and 31 nM, respectively. Moreover, the bioavailability in data set [4] stood at 10%.

On to `COc1cccc(CN(C(=O)C2=C(c3ccc(CCCOc4c(F)ccc(F)c4Cl)cc3)C[C@H]3CNC[C@H]2N3)C2CC2)c1C`, for which the IC50 at Renin [1] is 54 nM; at Renin [2] it was 1.37 nM. The compound also had a pKa in data set [3] of 3.6.

Consider `COc1cccc(CN(C(=O)C2=C(c3ccc(CCCOc4c(F)ccc(F)c4Cl)cc3)C[C@H]3CCC[C@H]2N3)C2CC2)c1C`, for which the IC50 at Renin [1] was 101 nM; on Renin [2], 0.92 nM.

For `O=C(C1=C(c2ccc(CCCOc3c(F)ccc(F)c3Cl)cc2)C(F)(F)CNC1)N(Cc1cccc(Cl)c1Cl)C1CC1`, in data set [4], the bioavailability was determined as 10%. Besides, at Renin [2], the half-inhibitory concentration (IC50) is 800 nM.

As to `COc1cccc(CN(C(=O)C2=C(c3ccc(CCCOc4c(F)ccc(F)c4Cl)cc3)C[C@H]3COC[C@H]2N3)C2CC2)c1C`, the IC50 at Renin [1] was found to be 42 nM; at Renin [2], 0.49 nM; against Cytochrome P450 3A4, 1000 nM. In addition, in data set [3], the pKa was found to be 6.5.

Regarding `COc1cccc(CN(C(=O)C2=C(c3ccc(CCCOc4c(F)ccc(F)c4Cl)cc3)C[C@H]3CC[C@H]2N3)C2CC2)c1C`, the values for the half-inhibitory concentration (IC50) at Renin [1] and on Renin [2] were 43 nM and 0.74 nM, respectively.

For the compound `COc1cccc(CN(C(=O)C2=C(c3ccc(CCCOc4c(F)ccc(F)c4Cl)cc3)CCNC2)C2CC2)c1C`, the IC50 came to 87 nM on Renin [1] and 2 nM at Renin [2]. Also, the bioavailability in data set [4] was found to be 10%.

Compound `COc1cccc(CN(C(=O)C2=C(c3ccc(CCCOc4c(F)ccc(F)c4Cl)cc3)C(F)(F)CNC2)C2CC2)c1C` came in with a bioavailability in data set [4] of 10%. For the same compound, on Renin [2], the IC50 came out at 330 nM.

The compound `Cc1cc(Cl)c(OCCOc2ccc(C3=C(C(=O)N(Cc4cccc(Cl)c4Cl)C4CC4)CNCC3)cc2)c(Cl)c1` returned a bioavailability in data set [4] of 10%.

Take `O=C(C1=C(c2ccc(CCCOc3c(F)ccc(F)c3Cl)cc2)CCNC1)N(Cc1cccc(Cl)c1Cl)C1CC1`: the IC50 at Renin [1] was 53 nM; on Renin [2] it was 1.2 nM; at Cytochrome P450 3A4, 1300 nM. The bioavailability in data set [4] was determined as 10%.

In data set [4], `O=C(C1=C(c2ccc(CCCOc3cc(F)ccc3Br)cc2)CCNC1)N(Cc1ccccc1Cl)C1CC1` registered a bioavailability of 10%.
